According to ChEMBL document CHEMBL3992564, “Design and synthesis of novel, potent and selective hypoxanthine analogs as adenosine A1 receptor antagonists and their biological evaluation” (Bioorg Med Chem, 2017):
The source made the active and inactive calls. The calls are words filed in the database; no cut-off is given here.

Assays:
[1] = biological target: T1, Adenosine receptor A3 (Homo sapiens) (UniProt P0DMS8); experiment: Displacement of [3H]HEMADO from human adenosine A3 receptor expressed in HEK293 cell membranes at 1 uM after 90 mins relative to control
T1 sequence (whole entry): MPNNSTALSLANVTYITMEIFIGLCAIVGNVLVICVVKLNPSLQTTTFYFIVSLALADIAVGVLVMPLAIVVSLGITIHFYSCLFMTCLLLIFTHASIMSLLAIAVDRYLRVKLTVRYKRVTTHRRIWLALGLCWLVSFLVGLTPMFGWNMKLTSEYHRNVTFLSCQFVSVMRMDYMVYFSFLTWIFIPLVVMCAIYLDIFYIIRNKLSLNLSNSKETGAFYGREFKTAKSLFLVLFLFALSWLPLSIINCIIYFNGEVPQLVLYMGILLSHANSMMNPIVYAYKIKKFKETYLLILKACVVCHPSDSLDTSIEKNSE
How it was run: (§1)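 Membranes from HEK-293 cells stably transfected with human receptor, pre-treated with adenosine deaminase. Radioligands: 1 nM [3H]DPCPX (A1), 1 nM [3H]ZM241385 (A2A), 1.6 nM [3H]MRS-1754 (A2B), 2 nM [3H]HEMADO (A3). Buffers: Tris pH 7.4 (A1, A2A, A3) or pH 6.5 (A2B), with ADA. Incubated 90 min at room temperature, then filtered. Nonspecific binding defined with 100 µM NECA. Ki from 8 concentrations run in triplicate.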

Adenosine receptor A2a = Adenosine receptor A2a (Homo sapiens, UniProt P29274); experiment: Displacement of [3H]ZM241385 from human adenosine A2A receptor expressed in HEK293 cell membranes at 1 uM after 90 mins relative to control; how it was run: as §1
[2] = biological target: T2, Adenosine receptor A2b (Homo sapiens) (UniProt P29275); experiment: Displacement of [3H]MRS-1754 from human adenosine A2B receptor expressed in HEK293 cell membranes at 1 uM after 90 mins relative to control; how it was run: as §1
T2 sequence (whole entry): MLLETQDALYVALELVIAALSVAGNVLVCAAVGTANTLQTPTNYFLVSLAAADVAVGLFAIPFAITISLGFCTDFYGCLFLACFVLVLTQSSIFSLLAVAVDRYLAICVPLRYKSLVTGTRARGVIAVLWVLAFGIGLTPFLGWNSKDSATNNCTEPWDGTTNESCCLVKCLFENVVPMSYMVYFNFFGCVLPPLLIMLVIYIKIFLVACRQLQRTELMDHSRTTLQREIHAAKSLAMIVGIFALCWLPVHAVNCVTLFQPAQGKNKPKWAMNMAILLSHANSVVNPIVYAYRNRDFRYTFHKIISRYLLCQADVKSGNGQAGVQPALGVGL

Adenosine receptor A1 [3] = biological target: T3, Adenosine receptor A1 (Homo sapiens, UniProt P30542); experiment: Displacement of [3H]DPCPX from human adenosine A1 receptor expressed in HEK293 cell membranes after 90 mins
T3 sequence (P30542 whole entry): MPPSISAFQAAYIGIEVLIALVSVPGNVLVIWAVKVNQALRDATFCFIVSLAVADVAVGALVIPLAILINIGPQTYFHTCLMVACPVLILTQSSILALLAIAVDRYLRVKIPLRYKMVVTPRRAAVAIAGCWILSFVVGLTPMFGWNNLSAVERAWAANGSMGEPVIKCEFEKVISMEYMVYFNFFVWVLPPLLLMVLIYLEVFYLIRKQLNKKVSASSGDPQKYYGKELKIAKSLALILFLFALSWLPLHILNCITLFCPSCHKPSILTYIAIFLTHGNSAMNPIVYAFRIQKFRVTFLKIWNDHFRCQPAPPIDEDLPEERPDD

Adenosine receptor A1 [4] = biological target: T3, Adenosine receptor A1; experiment: (§2) Antagonist activity at human adenosine A1 receptor expressed in HEK293 cells assessed as reduction in CPA-mediated inhibition of forskolin-stimulated cAMP level preincubated for 15 mins followed by CPA treatment for 15 mins and subsequent addition of forskolin measured after 30 mins by HTRF assay; format: functional, cell-based
[5] = biological target: T4, Adenosine receptor A1 (Homo sapiens) (UniProt P30542); experiment: Displacement of [3H]DPCPX from human adenosine A1 receptor expressed in HEK293 cell membranes at 1 uM after 90 mins relative to control; how it was run: as §1
T4 sequence (whole entry): T3 sequence (P30542 whole entry)

[6] = biological target: T4, Adenosine receptor A1 (Homo sapiens); experiment: as §2, with “level at 30 uM” for “level”, “assay relative to control” for “assay”; format: functional, cell-based
How it was run: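 Overnight HEK-A1 or HEK-A2B cultures were treated with 1 U/mL ADA for 90 min at 37°C. Compound was added for 15 min, then agonist for 15 min (1 nM CPA for A1; 70 nM NECA for A2B) at room temperature in incomplete DMEM with ADA. Rolipram (20 µM) was included for A1 only. cAMP was read by HTRF.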

[7] = Metabolic stability in human liver microsomes assessed as parent compound remaining measured after 30 mins in presence of NADPH; format: ADME, microsome; settings: read-out: Stability
[8] = Metabolic stability in rat liver microsomes assessed as parent compound remaining measured after 30 mins in presence of NADPH; format: ADME, microsome; settings: read-out: Stability
Liver [9] = experiment: Metabolic stability in rat liver microsomes assessed as metabolic rate measured after 30 mins in presence of NADPH; format: ADME, microsome; settings: 0.5 h
Liver [10] = experiment: Metabolic stability in human liver microsomes assessed as metabolic rate measured after 30 mins in presence of NADPH; format: ADME, microsome; settings: 0.5 h
Adenosine receptor A3 = biological target: T5, Adenosine receptor A3 (Homo sapiens, UniProt P0DMS8); experiment: Displacement of [3H]HEMADO from human adenosine A3 receptor expressed in HEK293 cell membranes after 90 mins; how it was run: as §1
T5 sequence (P0DMS8 whole entry): T1 sequence (whole entry)

Rattus norvegicus [11] = experiment: Natriuretic activity in Wistar rat at 0.1 mg/kg, po via gavage measured after 4 hrs; format: functional, organism-based
How it was run: (§3)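 Male Wistar rats (250-300 g, n = 6) dosed orally at 5 mL/kg. Vehicles: DMAC 5%/NaOH/saline, or NMP 10%/PEG-400 20%/saline pH 12.0. Rats were then kept singly in metabolic cages without food or water for 4 h. Urine volume, Na+ and K+ were measured with a biochemistry analyser.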

Rattus norvegicus [12] = experiment: Diuretic activity in Wistar rat at 0.1 mg/kg, po via gavage measured after 4 hrs; format: functional, organism-based; how it was run: as §3

Chain of Adenosine receptor A2a (P29274 whole entry): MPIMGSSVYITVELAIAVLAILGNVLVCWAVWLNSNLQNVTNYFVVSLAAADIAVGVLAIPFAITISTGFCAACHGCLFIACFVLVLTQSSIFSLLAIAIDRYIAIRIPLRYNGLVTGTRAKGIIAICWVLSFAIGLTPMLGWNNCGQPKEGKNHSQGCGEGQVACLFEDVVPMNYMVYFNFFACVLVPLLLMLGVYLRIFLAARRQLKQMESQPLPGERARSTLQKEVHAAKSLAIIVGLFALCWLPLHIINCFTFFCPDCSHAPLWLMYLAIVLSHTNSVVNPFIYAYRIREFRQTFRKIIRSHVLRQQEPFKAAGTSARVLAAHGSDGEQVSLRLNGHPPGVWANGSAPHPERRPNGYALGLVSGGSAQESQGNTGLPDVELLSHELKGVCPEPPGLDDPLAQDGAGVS

Row | Compound | inhibition [1] [%] | inhibition (Adenosine receptor A2a) [%] | inhibition [2] [%] | Ki (Adenosine receptor A1 [3]) [µM] | further results
1 | CCCn1c(OC2CCOCC2)nc2nc(C3CCCC3)[nH]c2c1=O | 0 | 82 | 56 | 0.02 | Ki (Adenosine receptor A1 [4]): 0.012 µM
2 | CCCn1c(-c2ccc(C(F)(F)F)cc2)nc2nc(C3CCCC3)[nH]c2c1=O | 5 | 0 | 12 |  | inhibition [5]: 70%
3 | CCCn1c(-c2cccc(C(=O)O)c2)nc2nc(C3CCCC3)[nH]c2c1=O |  |  |  |  | inhibition [5]: inactive; inhibition [6]: < 50%
4 | CCCn1c(Oc2cccnc2Cl)nc2nc(C3CCCC3)[nH]c2c1=O |  |  |  | 0.0036 | 
5 | COc1ccc(CCN(C)CCCC(C#N)(c2ccc(OC)c(OC)c2)C(C)C)cc1OC (configuration not stated) |  |  |  |  | remaining at 0.5 h [7]: 78%; remaining at 0.5 h [8]: 68%
6 | CCCn1c(Oc2cccc3[nH]ccc23)nc2nc(C3CCCC3)[nH]c2c1=O |  |  |  | 0.074 | 
7 | CCCn1c(NCc2cccc(Cl)c2)nc2nc(C3CCCC3)[nH]c2c1=O |  |  |  | 0.12 | 
8 | CCCn1c(Oc2cccc3cc[nH]c23)nc2nc(C3CCCC3)[nH]c2c1=O | 40 | 25 | 42 | 0.0055 | Ki (Adenosine receptor A1 [4]): 0.0056 µM
9 | CCCn1c(OC2CCCC2)nc2nc(C3CCCC3)[nH]c2c1=O | 79 | 85 | 92 | 0.014 | Ki (Adenosine receptor A1 [4]): 0.013 µM
10 | CCCn1c(Oc2ccc(C)nc2)nc2nc(C3CCCC3)[nH]c2c1=O |  |  |  | 0.63 | 
11 | CCCn1c(Oc2ccc3[nH]ccc3c2)nc2nc(C3CCCC3)[nH]c2c1=O | 34 | 0 | 0 | 0.036 | 
12 | CCCn1c(-c2cccc(C(F)(F)F)c2)nc2nc(C3CCCC3)[nH]c2c1=O | 0 | 0 | 14 |  | inhibition [5]: 100%; Ki (Adenosine receptor A1 [4]): 0.012 µM
13 | CCCn1c(NCCO)nc2nc(C3CCCC3)[nH]c2c1=O | 0 | 5 | 31 |  | inhibition [5]: 36%
14 | CCCn1c(Oc2ccc(C(N)=O)cc2)nc2nc(C3CCCC3)[nH]c2c1=O |  |  |  | > 1 | 
15 | CCCn1c(Nc2cccc(C(F)(F)F)c2)nc2nc(C3CCCC3)[nH]c2c1=O |  | 27 | 5 | 0.37 | 
16 | CCCn1c(Oc2ccc(S(N)(=O)=O)cc2)nc2nc(C3CCCC3)[nH]c2c1=O |  |  |  | > 1 | 
17 | CCCn1c(NCc2ccc(C(=O)O)cc2)nc2nc(C3CCCC3)[nH]c2c1=O |  | 31 | 16 |  | inhibition [5]: 54%
18 | CCCn1c(Oc2cc(C)ccn2)nc2nc(C3CCCC3)[nH]c2c1=O |  |  |  | > 1 | 
19 | CCCn1c(OC2CCOC2)nc2nc(C3CCCC3)[nH]c2c1=O (configuration not stated) |  |  |  | 0.059 | 

Row | Compound | inhibition [1] [%] | inhibition (Adenosine receptor A2a) [%] | inhibition [2] [%] | Ki (Adenosine receptor A1 [3]) [µM] | further results
20 | CCCn1c(-c2cccc(C(N)=O)c2)nc2nc(C3CCCC3)[nH]c2c1=O |  |  |  | > 1 | 
21 | CCCn1c(OC2CCN(C)C2)nc2nc(C3CCCC3)[nH]c2c1=O (configuration not stated) |  |  |  | > 1 | 
22 | CCCn1c(Nc2ccccc2)nc2nc(C3CCCC3)[nH]c2c1=O |  |  |  | > 1 | 
23 | CCCn1c(Nc2ccc(F)cc2)nc2nc(C3CCCC3)[nH]c2c1=O | 24 | 0 | 6 | > 1 | 
24 | CCCn1c(Oc2cccc(CC(=O)O)c2)nc2nc(C3CCCC3)[nH]c2c1=O |  |  |  | > 1 | 
25 | CCCn1c(Oc2cccc(C(F)(F)F)c2)nc2nc(C3CCCC3)[nH]c2c1=O | 35 | 34 | 0 | 0.019 | Ki (Adenosine receptor A1 [4]): 0.0059 µM
26 | CCCn1c(Oc2cncc(Cl)c2)nc2nc(C3CCCC3)[nH]c2c1=O | 76 | 22 | 37 | 0.012 | Ki (Adenosine receptor A1 [4]): 0.0022 µM
27 | CCCn1c(O[C@@H]2CCOC2)nc2nc(C3CCCC3)[nH]c2c1=O |  |  |  | 0.05 | 
28 | CCCn1c(NCc2ccc(C)cc2)nc2nc(C3CCCC3)[nH]c2c1=O | 24 | 0 | 6 | 0.027 | 
29 | C[C@]12CC[C@H]3[C@@H](CCC4=CC(=O)CC[C@@]43C)[C@@H]1CC[C@@H]2O [TESTOSTERONE] |  |  |  |  | Drug metabolism (Liver [9]): > 1.52 nmol/min/mg; Drug metabolism (Liver [10]): 0.05 nmol/min/mg; remaining at 0.5 h [7]: 84%; remaining at 0.5 h [8]: 2%
30 | CCCn1c(Nc2cccc(F)c2)nc2nc(C3CCCC3)[nH]c2c1=O |  | 31 | 16 | 4.5 | 
31 | CCCn1c(O[C@H]2CCOC2)nc2nc(C3CCCC3)[nH]c2c1=O |  |  |  | 0.085 | 
32 | CCCn1c(NCC(=O)O)nc2nc(C3CCCC3)[nH]c2c1=O | 0 | 0 | 9 |  | inhibition [5]: 72%
33 | CCCn1c(Oc2cccc(OC)c2)nc2nc(C3CCCC3)[nH]c2c1=O |  | 36 | 70 |  | IC50 (Adenosine receptor A3): 0.43 µM
34 | CCCn1c(NCc2ccc(C(F)(F)F)cc2)nc2nc(C3CCCC3)[nH]c2c1=O | 23 | 0 | 0 | 0.023 | 
35 | CCCn1c(=O)c2nc(C34CC5CC(CC3C5)C4)[nH]c2n(CCC)c1=O |  |  |  |  | Activity (Rattus norvegicus [11]): Active; Activity (Rattus norvegicus [12]): Active
36 | CCCn1c(Oc2cccc(O)c2)nc2nc(C3CCCC3)[nH]c2c1=O | 69 | 81 | 53 | 0.0105 | 
37 | CCCn1c(-c2cccc(O)c2)nc2nc(C3CCCC3)[nH]c2c1=O |  | 74 | 100 | 0.001 | Ki (Adenosine receptor A1 [4]): 0.0002 µM
